Assay results reported in ChEMBL document CHEMBL1177688, “Synthesis of novel pyrazolic analogues of chalcones and their 3-aryl-4-(3-aryl-4,5-dihydro-1H-pyrazol-5-yl)-1-phenyl-1H-pyrazole derivatives as potential antitumor agents” (2010).

Columns and labels:
Format in all cases: functional
LOX IMVI = assay: Antiproliferative activity against human LOXIMVI cells after 48 hrs by SRB assay
Summary of the method: (§1)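 NCI 60-cell-line human tumour panel, secondary five-dose screen. Compounds tested at 100, 10, 1.0, 0.1 and 0.01 µM with 48 h continuous exposure. Cell growth was estimated by sulforhodamine B protein staining. GI50 is the concentration giving a 50% reduction in net protein increase relative to untreated control cells over the incubation. TGI and LC50 were also derived.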

MDA-MB-231 = assay: Antiproliferative activity against human MDA-MB-231 cells after 48 hrs by SRB assay; conditions: MDA-MB-231, 48 h
Summary of the method: (§2)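 NCI 60-cell human tumour line panel. Continuous 48 h drug exposure at five concentrations (100, 10, 1.0, 0.1, 0.01 µM). Cell growth estimated by sulforhodamine B protein staining. GI50 = concentration giving 50% reduction in net protein increase versus control cells over the incubation. LC50 = molar concentration killing 50% of cells.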

CAKI-1 = assay: Antiproliferative activity against human Caki1 cells after 48 hrs by SRB assay; conditions: CAKI-1, 48 h; summary of the method: as §2
NCI-H23 = assay: Antiproliferative activity against human NCI-H23 cells after 48 hrs by SRB assay; conditions: NCI-H23, 48 h; summary of the method: as §2
ACHN = assay: Antiproliferative activity against human ACHN cells after 48 hrs by SRB assay; summary of the method: as §2
COLO 205 = assay: Antiproliferative activity against human COLO205 cells after 48 hrs by SRB assay; conditions: COLO 205, 48 h; summary of the method: as §2
NCI-H226 = assay: Antiproliferative activity against human NCI-H226 cells after 48 hrs by SRB assay; conditions: NCI-H226, 48 h, read-out: LC50 (the source's name); summary of the method: as §1
SK-MEL-28 = assay: Antiproliferative activity against human SK-MEL-28 cells after 48 hrs by SRB assay; conditions: SK-MEL-28, 48 h, read-out: LC50 (the source's name); summary of the method: as §1
T47D = assay: Antiproliferative activity against human T47D cells after 48 hrs by SRB assay; summary of the method: as §2
A549 = assay: Antiproliferative activity against human A549 cells after 48 hrs by SRB assay; conditions: A549, 48 h, read-out: LC50 (the source's name); summary of the method: as §1
NCI/ADR-RES = assay: Antiproliferative activity against human NCI/ADR-RES cells after 48 hrs by SRB assay; summary of the method: as §2
SK-MEL-5 = assay: Antiproliferative activity against human SK-MEL-5 cells after 48 hrs by SRB assay; conditions: SK-MEL-5, 48 h; summary of the method: as §2
NCI-H522 = assay: Antiproliferative activity against human NCI-H522 cells after 48 hrs by SRB assay; conditions: NCI-H522, 48 h; summary of the method: as §1
[1] = Antiproliferative activity against human […] cells after 48 hrs by SRB assay; summary of the method: as §1
MDA-MB-468 = assay: Antiproliferative activity against human MDA-MB-468 cells after 48 hrs by SRB assay; conditions: MDA-MB-468, 48 h, read-out: LC50 (the source's name); summary of the method: as §1
BT-549 = assay: Antiproliferative activity against human BT549 cells after 48 hrs by SRB assay; conditions: BT-549, 48 h, read-out: LC50 (the source's name); summary of the method: as §1
NCI-H460 = assay: Antiproliferative activity against human NCI-H460 cells after 48 hrs by SRB assay; conditions: NCI-H460, 48 h; summary of the method: as §1
HT-29 = assay: Antiproliferative activity against human HT-29 cells after 48 hrs by SRB assay; conditions: HT-29, 48 h, read-out: LC50 (the source's name); summary of the method: as §1
UO-31 = assay: Antiproliferative activity against human UO31 cells after 48 hrs by SRB assay; conditions: UO-31, 48 h, read-out: LC50 (the source's name); summary of the method: as §1
SNB-75 = assay: Antiproliferative activity against human SNB75 cells after 48 hrs by SRB assay; conditions: SNB-75, 48 h; summary of the method: as §1
RXF 393 = assay: Antiproliferative activity against human RXF393 cells after 48 hrs by SRB assay; conditions: RXF 393, 48 h; summary of the method: as §2
SK-MEL-2 = assay: Antiproliferative activity against human SK-MEL-2 cells after 48 hrs by SRB assay; conditions: SK-MEL-2, 48 h, read-out: LC50 (the source's name); summary of the method: as §1
HCC 2998 = assay: Antiproliferative activity against human HCC2998 cells after 48 hrs by SRB assay; conditions: HCC 2998, 48 h; summary of the method: as §1
HOP-92 = assay: Antiproliferative activity against human HOP92 cells after 48 hrs by SRB assay; conditions: HOP-92, 48 h; summary of the method: as §1
HCT-15 = assay: Antiproliferative activity against human HCT15 cells after 48 hrs by SRB assay; conditions: HCT-15, 48 h; summary of the method: as §1
M14 = assay: Antiproliferative activity against human M14 cells after 48 hrs by SRB assay; conditions: M14, 48 h, read-out: LC50 (the source's name); summary of the method: as §1
U-251 = assay: Antiproliferative activity against human U251 cells after 48 hrs by SRB assay; conditions: U-251, 48 h; summary of the method: as §2
TK-10 = assay: Antiproliferative activity against human TK10 cells after 48 hrs by SRB assay; conditions: TK-10, 48 h, read-out: LC50 (the source's name); summary of the method: as §1
OVCAR-5 = assay: Antiproliferative activity against human OVCAR5 cells after 48 hrs by SRB assay; conditions: OVCAR-5, 48 h; summary of the method: as §1
SF-268 = assay: Antiproliferative activity against human SF268 cells after 48 hrs by SRB assay; conditions: SF-268, 48 h; summary of the method: as §1
SR = assay: Antiproliferative activity against human SR cells after 48 hrs by SRB assay; summary of the method: as §1
KM12 = assay: Antiproliferative activity against human KM12 cells after 48 hrs by SRB assay; conditions: KM12, 48 h, read-out: LC50 (the source's name); summary of the method: as §1
DU-145 = assay: Antiproliferative activity against human DU145 cells after 48 hrs by SRB assay; conditions: DU-145, 48 h, read-out: LC50 (the source's name); summary of the method: as §1
SNB-19 = assay: Antiproliferative activity against human SNB19 cells after 48 hrs by SRB assay; conditions: SNB-19, 48 h, read-out: LC50 (the source's name); summary of the method: as §1
Malme-3M = assay: Antiproliferative activity against human MALME-3M cells after 48 hrs by SRB assay; conditions: read-out: LC50 (the source's name); summary of the method: as §1
SF-295 = assay: Antiproliferative activity against human SF295 cells after 48 hrs by SRB assay; conditions: SF-295, 48 h; summary of the method: as §1
SK-OV-3 = assay: Antiproliferative activity against human SKOV3 cells after 48 hrs by SRB assay; conditions: SK-OV-3, 48 h; summary of the method: as §1
UACC-257 = assay: Antiproliferative activity against human UACC257 cells after 48 hrs by SRB assay; conditions: UACC-257, 48 h; summary of the method: as §1
[2] = read-out: LC50 (the source's name)

COc1ccc(C2=NN(C(C)=O)C(c3cn(-c4ccccc4)nc3-c3ccc(Cl)cc3)C2)cc1 (stereo not drawn) showed a GI50 (LOX IMVI) of 1660 nM, a GI50 (MDA-MB-231) of 1880 nM and a GI50 (CAKI-1) of 1960 nM. For the same compound, the GI50 (NCI-H23) was 1770 nM, the GI50 (ACHN) was 1820 nM and the GI50 (COLO 205) was 2160 nM. It also gave a CC50 (NCI-H226) greater than 100000 nM, a CC50 (SK-MEL-28) greater than 100000 nM and a GI50 (T47D) of 1900 nM. The CC50 (A549) was greater than 100000 nM, the GI50 (NCI/ADR-RES) was 1800 nM and the GI50 (SK-MEL-5) was 1790 nM. For the same compound, the GI50 (NCI-H522) was 2200 nM, the LC50 (concentration killing 50% of tumour cells) (NCI-H522) was greater than 100000 nM and the GI50 [1] was 1730 nM. The LC50 (50% lethal concentration) [1] was greater than 100000 nM, the CC50 (MDA-MB-468) was greater than 100000 nM and the CC50 (BT-549) was greater than 100000 nM. It also gave a GI50 (NCI-H460) of 1980 nM, a CC50 (HT-29) greater than 100000 nM and a CC50 (UO-31) greater than 100000 nM. For the same compound, the GI50 (SNB-75) was 2760 nM, the LC50 (50% lethal concentration) (SNB-75) was greater than 100000 nM and the GI50 (RXF 393) was 1820 nM. It also gave a CC50 (SK-MEL-2) greater than 100000 nM, a GI50 (HCC 2998) of 2210 nM and a CC50 (HCC 2998; [2]) greater than 100000 nM. The GI50 (HOP-92) was 40 nM, the GI50 (HCT-15) was 3090 nM and the CC50 (HCT-15; [2]) was greater than 100000 nM. It also gave a CC50 (M14) greater than 100000 nM, a GI50 (U-251) of 1710 nM and a CC50 (TK-10) greater than 100000 nM. For the same compound, the GI50 (OVCAR-5) was 1810 nM, the CC50 (OVCAR-5; [2]) was greater than 100000 nM and the GI50 (SF-268) was 4550 nM. It also gave an LC50 (SF-268) greater than 100000 nM, a GI50 (SR) of 1570 nM and a CC50 (KM12) greater than 100000 nM. For the same compound, the CC50 (DU-145) was greater than 100000 nM, the CC50 (SNB-19) was greater than 100000 nM and the CC50 (Malme-3M) was greater than 100000 nM. The GI50 (SF-295) was 2480 nM, the CC50 (SF-295; [2]) was greater than 100000 nM and the GI50 (SK-OV-3) was 2140 nM. It also gave a CC50 (SK-OV-3; [2]) greater than 100000 nM, a GI50 (UACC-257) greater than 100000 nM and an LC50 (concentration killing 50% of cells) (UACC-257) greater than 100000 nM.
